According to ChEMBL document CHEMBL4251669, “Identification of Gibberellic Acid Derivatives That Deregulate Cholesterol Metabolism in Prostate Cancer Cells” (2018):
The source made the active and inactive calls. No cut-off for these calls is given here.

Experiments:
[1] = test system: LNCaP; assay: Induction of cholesterol metabolism deregulation in human LNCAP cells assessed as reduction in free NBD-cholesterol uptake
[2] = test system: LNCaP; assay: Induction of cholesterol metabolism deregulation in human LNCAP cells assessed as reduction in NBD-cholesterol uptake at 30 uM after 48 hrs by DAPI/Alexa fluor 633 phalloidin staining based high-content imaging analysis; format: functional, cell-based
Outline: (§1)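 LNCaP seeded 72 h on poly-L-ornithine-coated plates and treated 48 h in three replicate wells: DMSO vehicle, compounds at 30 μM, TOFA 10 μM or orlistat 20 μM. Then 3 h at 37 °C in serum-free RPMI with 0.2% BSA and 15 μM NBD-cholesterol. PFA-fixed, glycine-quenched, stained with DAPI and phalloidin. Imaged at 10× to 1000 cells/well; per-cell NBD mean fluorescence, about 3000 cells/treatment, mean ± SD.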

[3] = test system: LNCaP; assay: Induction of cholesterol metabolism deregulation in human LNCAP cells assessed as effect on fatty acid uptake at 30 uM after 48 hrs by DAPI/Alexa fluor 633 phalloidin staining based high-content imaging analysis; format: functional, cell-based
[4] = test system: LNCaP; assay: Cytotoxicity against human LNCAP cells assessed as reduction in cell viability at 10 uM after 72 hrs by alamar blue assay relative to control; format: functional
Outline: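 LNCaP cells (ATCC) in phenol-red-free RPMI-1640 with 5% FBS, 37 °C, 5% CO2, seeded 4000/well for 24 h, then exposed 72 h. Stocks in DMSO, final DMSO 0.3%; DMSO as negative and vinblastine 50 nM as positive control. Viability read by alamarBlue metabolic reduction. Triplicate points, at least three independent experiments.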

[5] = test system: LNCaP; assay: Induction of cholesterol metabolism deregulation in human LNCAP cells assessed as effect on cellular lipid content at 30 uM after 48 hrs by DAPI/Alexa fluor 633 phalloidin staining based high-content imaging analysis; format: functional, cell-based
[6] = test system: LNCaP; assay: Induction of cholesterol metabolism deregulation in human LNCAP cells assessed as reduction in NBD-cholesterol uptake at 20 uM after 48 hrs by DAPI/Alexa fluor 633 phalloidin staining based high-content imaging analysis; format: functional, cell-based
Outline: as §1

[7] = test system: LNCaP; assay: Induction of cholesterol metabolism deregulation in human LNCAP cells assessed as reduction in NBD-cholesterol uptake at 10 uM after 48 hrs by DAPI/Alexa fluor 633 phalloidin staining based high-content imaging analysis; format: functional, cell-based

| SMILES | Activity [1] | Activity [2] | Activity [3] | Activity [4] | Activity [5] | Activity [6] | Activity [7] |
| --- | --- | --- | --- | --- | --- | --- | --- |
| C=C1C[C@]23C[C@@]1(O)CC[C@H]2[C@@]12C=C[C@H](O)[C@](C)(C(=O)O1)[C@H]2[C@@H]3C(=O)NCc1ccc(Cl)cc1 | Active | Active | inactive | <30% | inactive |  |  |
| C=C1C[C@]23C[C@@]1(O)CC[C@H]2[C@@]12C=C[C@H](O)[C@](C)(C(=O)O1)[C@H]2[C@@H]3C(=O)NCc1ccc(F)cc1 |  |  |  | <30% |  |  |  |
| C=C1C[C@]23C[C@@]1(O)CC[C@H]2[C@@]12C=C[C@H](O)[C@](C)(C(=O)O1)[C@H]2[C@@H]3C(=O)NCc1ccccc1 |  |  |  | <30% |  |  |  |
| C=C1C[C@]23C[C@@]1(O)CC[C@H]2[C@@]12C=C[C@H](O)[C@](C)(C(=O)O1)[C@H]2[C@@H]3C(=O)NCc1ccc(Br)cc1 | Active | Active | inactive | <30% | inactive |  |  |
| C=C1C[C@]23C[C@@]1(O)CC[C@H]2[C@@]12C=C[C@H](O)[C@](C)(C(=O)O1)[C@H]2[C@@H]3C(=O)NCCc1ccc(OC)cc1 |  |  |  | <30% |  |  |  |
| C=C1C[C@]23C[C@@]1(O)CC[C@H]2[C@@]12C=C[C@H](O)[C@](C)(C(=O)O1)[C@H]2[C@@H]3C(=O)NCCc1ccc(Br)cc1 | Active | Active | inactive | <30% | inactive |  |  |
| C=C1C[C@]23C[C@@]1(O)CC[C@H]2[C@@]12C=C[C@H](O)[C@](C)(C(=O)O1)[C@H]2[C@@H]3C(=O)NCCc1ccccn1 | Active | Active | inactive | <30% | inactive |  |  |
| C=C1C[C@]23C[C@@]1(O)CC[C@H]2[C@@]12C=C[C@H](O)[C@](C)(C(=O)O1)[C@H]2[C@@H]3C(=O)NCc1ccc(OC)cc1 |  |  |  | <30% |  |  |  |
| C=C1C[C@]23C[C@@]1(O)CC[C@H]2[C@@]12C=C[C@H](O)[C@](C)(C(=O)O1)[C@H]2[C@@H]3C(=O)NCCc1ccc(Cl)cc1 |  |  |  | <30% |  |  |  |
| C=C1C[C@]23C[C@@]1(O)CC[C@H]2[C@@]12C=C[C@H](O)[C@](C)(C(=O)O1)[C@H]2[C@@H]3C(=O)NCCc1ccccc1 |  |  |  | <30% |  |  |  |
| C=C1C[C@]23C[C@@]1(O)CC[C@H]2[C@@]12C=C[C@H](O)[C@](C)(C(=O)O1)[C@H]2[C@@H]3C(=O)O [GIBBERELLIN GA3] |  | Active | inactive | <30% | inactive |  |  |
| CCCCCCCCCCC[C@@H](C[C@@H]1OC(=O)[C@H]1CCCCCC)OC(=O)[C@H](CC(C)C)NC=O |  |  |  |  |  | Active |  |
| CCCCCCCCCCCCCCOc1ccc(C(=O)O)o1 |  |  |  |  |  |  | Active |
| C=C1C[C@]23C[C@@]1(O)CC[C@H]2[C@@]12C=C[C@H](O)[C@](C)(C(=O)O1)[C@H]2[C@@H]3C(=O)NCCc1ccc(F)cc1 | Active | Active | inactive | <30% | inactive |  |  |
| C=C1C[C@]23C[C@@]1(O)CC[C@H]2[C@@]12C=C[C@H](O)[C@](C)(C(=O)O1)[C@H]2[C@@H]3C(=O)NCCc1cccs1 |  |  |  | <30% |  |  |  |
